ChEMBL document CHEMBL1122207, “Antitumor agents. 2. Bisguanylhydrazones of anthracene-9,10-dicarboxaldehydes” (1982)

Legend:
Type in all cases: functional
[1] = species on record: Mus musculus; experiment: Anticancer activity measured as the number of survivors of the total treated mice with P-388 leukemia at 30 days.
Method in brief: (§1)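 BDF1 or CDF1 mice given 10^6 ascitic P-388 leukemia cells ip, then treated ip on days 1, 5 and 9. Cures are survivors over total treated at 30 days.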

[2] = system: Mus musculus; experiment: Percent increase in median life span of BDF1 mice with P-388 leukemia at dose 200 mg/kg administered intraperitoneally; settings: BDF1, P388, ip, route intraperitoneal
[3] = species on record: Mus musculus; experiment: Number of survivors of the total treated mice with B-16 melanoma, at 60 days.
Method in brief: (§2)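 BDF1 mice were implanted ip with a homogenate from 0.05 g of B-16 melanoma and dosed ip on days 1-9. Cures are survivors over total at 60 days.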

[4] = system: Mus musculus; experiment: Percent increase in median life span of BDF1 mice with P-388 leukemia administered intraperitoneally
[5] = system: Mus musculus; experiment: Percent increase in median life span of BDF1 mice with B-16 melanoma administered intraperitoneally
Method in brief: (§3)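 BDF1 mice were implanted ip with a homogenate from 0.05 g of B-16 melanoma. Ip dosing ran on days 1-9, starting 24 h after implant, in dose-response studies following NCI protocols. The read-out was percent increase in life span (ILS). T/C ≥125% was taken as significant.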

[6] = system: Mus musculus; experiment: Percent increase in median life span of BDF1 mice with P-388 leukemia at dose 25 mg/kg administered intraperitoneally; settings: BDF1, P388, ip, route intraperitoneal
[7] = system: Mus musculus; experiment: Percent increase in median life span of BDF1 mice with B-16 melanoma at dose 12 mg/kg administered intraperitoneally; settings: BDF1, B16, ip, route intraperitoneal; method in brief: as §3
[8] = species on record: Mus musculus; experiment: Cures is the number of survivors of the total treated mice (6) with P-388 leukemia, at 30 days.; method in brief: as §1
[9] = system: Mus musculus; experiment: Percent increase in median life span of BDF1 mice with B-16 melanoma at dose 25 mg/kg administered intraperitoneally; settings: BDF1, B16, ip, route intraperitoneal; method in brief: as §3
[10] = system: Mus musculus; experiment: Percent increase in median life span of BDF1 mice with P-388 leukemia at dose 50 mg/kg administered intraperitoneally; settings: BDF1, P388, ip, route intraperitoneal
[11] = system: Mus musculus; experiment: Percent increase in median life span of BDF1 mice with B-16 melanoma at dose 50 mg/kg administered intraperitoneally; settings: BDF1, B16, ip, route intraperitoneal; method in brief: as §3
[12] = species on record: Mus musculus; experiment: Cures is the number of survivors of the total treated mice (10) with B-16 melanoma, at 60 days.; method in brief: as §2
[13] = system: Mus musculus; experiment: Percent increase in median life span of BDF1 mice with B-16 melanoma at dose 12.5 mg/kg administered intraperitoneally; settings: BDF1, B16, ip, route intraperitoneal; method in brief: as §3
[14] = species on record: Mus musculus; experiment: Cures is the number of survivors of the total treated mice (12) with P-388 leukemia, at 30 days.; method in brief: as §1
[15] = system: Mus musculus; experiment: Percent increase in median life span of BDF1 mice with P-388 leukemia at dose 12.5 mg/kg administered intraperitoneally; settings: BDF1, P388, ip, route intraperitoneal
[16] = system: Mus musculus; experiment: Percent increase in median life span of BDF1 mice with P-388 leukemia at dose 6.25 mg/kg administered intraperitoneally; settings: BDF1, P388, ip, route intraperitoneal
[17] = system: Mus musculus; experiment: Percent increase in median life span of BDF1 mice with B-16 melanoma at dose 3.1 mg/kg administered intraperitoneally; settings: BDF1, B16, ip, route intraperitoneal; method in brief: as §3

Structure (SMILES): N/N=C(\S)N/N=C/c1c2ccccc2c(/C=N/N/C(S)=N/N)c2ccccc12
- Cures [1]: 0
- ILS at 200 mg/kg [2]: 0%

Structure (SMILES): CSC(=N)N/N=C/c1c2ccccc2c(/C=N/N=C(/N)SC)c2ccccc12
- Cures [1]: 0
- ILS at 200 mg/kg [2]: 0%

Structure (SMILES): CC(C)(C)c1ccc2c(/C=N/NC3=NCCN3)c3ccccc3c(/C=N/NC3=NCCN3)c2c1.Cl.Cl
- Cures [3]: 0
- Cures [1]: 0
- ILS [4]: 0%
- ILS [5]: 0%

Structure (SMILES): COc1ccc(OC)c2c1C(/C=N/NC1=NCCN1)c1ccccc1C2/C=N/NC1=NCCN1 (centres undefined)
- ILS at 200 mg/kg [2]: 0%

Structure (SMILES): C(=N\NC1=NCCCCC1)/c1c2ccccc2c(/C=N/NC2=NCCCCC2)c2ccccc12.Cl.Cl
- Cures [3]: 0
- Cures [1]: 0
- ILS at 25 mg/kg [6]: 95%
- ILS at 12 mg/kg [7]: 35%

Structure (SMILES): Cl.Cl.Cl.Cl.N=C(NCc1cccnc1)N/N=C/c1c2ccccc2c(/C=N/NC(=N)NCc2cccnc2)c2ccccc12
- Cures [8]: 1
- Cures [3]: 0
- ILS at 25 mg/kg [6]: 114%
- ILS at 25 mg/kg [9]: 77%

Structure (SMILES): CC1(C)CCC(C)(C)NC(N/N=C/c2c3ccccc3c(/C=N/NC3=NC(C)(C)CCC(C)(C)N3)c3ccccc23)=N1.Cl.Cl
- Cures [1]: 0
- ILS at 50 mg/kg [10]: 0%

Structure (SMILES): CCCCCCCCCCCCCCCC/N=C(\N)N/N=C/c1c2ccccc2c(/C=N/N/C(N)=N/CCCCCCCCCCCCCCCC)c2ccccc12.Cl.Cl
- Cures [3]: 0
- Cures [1]: 0
- ILS at 200 mg/kg [2]: 0%
- ILS at 50 mg/kg [11]: 0%

Structure (SMILES): CC(C)CN(CC/N=C(\S)N/N=C/c1c2ccccc2c(/C=N/N/C(S)=N/CCN(CC(C)C)CC(C)C)c2ccccc12)CC(C)C.Cl.Cl
- Cures [1]: 0
- ILS at 25 mg/kg [6]: 33%

Structure (SMILES): N=C(NCc1ccccc1)N/N=C/c1c2ccccc2c(/C=N/NC(=N)NCc2ccccc2)c2ccccc12
- Cures [3]: 0
- Cures [1]: 0
- ILS at 25 mg/kg [6]: 68%
- ILS at 12 mg/kg [7]: 47%

Structure (SMILES): CCCO.Clc1cccc2c1C(/C=N/NC1=NCCN1)c1cccc(Cl)c1C2/C=N/NC1=NCCN1 (centres undefined)
- ILS at 200 mg/kg [2]: 0%
- ILS at 50 mg/kg [11]: 0%

Structure (SMILES): Cl.Cl.S=C(NCCN1CCCCC1)N/N=C/c1c2ccccc2c(/C=N/NC(=S)NCCN2CCCCC2)c2ccccc12
- Cures [1]: 0
- ILS [5]: 0%
- ILS at 50 mg/kg [10]: 58%

Structure (SMILES): Cc1ccc(S(=O)(=O)N/N=C/c2c3ccccc3c(/C=N/NS(=O)(=O)c3ccc(C)cc3)c3ccccc23)cc1
- Cures [1]: 0
- ILS at 200 mg/kg [2]: 0%

Structure (SMILES): Cl.Cl.Clc1ccc2c(c1)C(/C=N/NC1=NCCN1)c1ccccc1C2/C=N/NC1=NCCN1 (centres undefined)
- Cures [12]: 5
- ILS at 50 mg/kg [10]: 100%
- ILS at 12.5 mg/kg [13]: 230%

Structure (SMILES): Cl.Cl.S=C(NCCN1CCOCC1)N/N=C/c1c2ccccc2c(/C=N/NC(=S)NCCN2CCOCC2)c2ccccc12
- Cures [1]: 0
- Cures [12]: 1
- ILS at 50 mg/kg [10]: 80%
- ILS at 12 mg/kg [7]: 103%

Structure (SMILES): Cl.Cl.Clc1cccc2c1C(/C=N/NC1=NCCN1)c1ccccc1C2/C=N/NC1=NCCN1 (centres undefined)
- Cures [12]: 3
- ILS at 50 mg/kg [10]: 100%
- ILS at 50 mg/kg [11]: 153%

Structure (SMILES): Cl.Cl.Cl.Cl.N=C(NCc1ccccn1)N/N=C/c1c2ccccc2c(/C=N/NC(=N)NCc2ccccn2)c2ccccc12
- Cures [3]: 0
- Cures [1]: 0
- ILS at 50 mg/kg [10]: 95%
- ILS at 25 mg/kg [9]: 74%

Structure (SMILES): C(=N\Nc1ccccn1)/c1c2ccccc2c(/C=N/Nc2ccccn2)c2ccccc12
- Cures [1]: 0
- ILS at 200 mg/kg [2]: 0%

Structure (SMILES): C(=N\NC1=NCCCN1)/c1c2ccccc2c(/C=N/NC2=NCCCN2)c2ccccc12.Cl.Cl
- Cures [14]: 1
- Cures [3]: 0
- ILS at 12.5 mg/kg [15]: 82%
- ILS at 12 mg/kg [7]: 106%

Structure (SMILES): CN(C)CC/N=C/c1c2ccccc2c(/C=N/CCN(C)C)c2ccccc12
- Cures [1]: 0
- ILS at 200 mg/kg [2]: 0%

Structure (SMILES): Cl.Cl.Cl.Cl.N=C(NCc1ccncc1)N/N=C/c1c2ccccc2c(/C=N/NC(=N)NCc2ccncc2)c2ccccc12
- Cures [3]: 0
- Cures [1]: 0
- ILS at 12.5 mg/kg [15]: 90%
- ILS at 25 mg/kg [9]: 78%

Structure (SMILES): CN1CCN(/N=C/c2c3ccccc3c(/C=N/N3CCN(C)CC3)c3ccccc23)CC1.Cl.Cl
- Cures [1]: 0
- ILS at 200 mg/kg [2]: 0%

Structure (SMILES): Cl.Cl.Fc1ccc2c(/C=N/NC3=NCCN3)c3ccccc3c(/C=N/NC3=NCCN3)c2c1
- Cures [14]: 3
- Cures [12]: 4
- ILS at 6.25 mg/kg [16]: 123%
- ILS at 3.1 mg/kg [17]: 183%

Structure (SMILES): CN(C)c1ccc(N/C(S)=N/N=C/c2c3ccccc3c(/C=N/N=C(/S)Nc3ccc(N(C)C)cc3)c3ccccc23)cc1
- ILS [4]: 0%
